Measurements taken from publication PMC10962891 (Hepatology Communications, 2024).
Entries after “also recorded” stand apart in the source; their conditions may differ.

Key:
human FXRα2 = target: T1, human FXRα2 (Homo sapiens, UniProt Q96RI1); experiment: FXR luciferase reporter assay in 293T cells transfected with FXRα2; type: cell-based; conditions: for EC50: read-out: EC50 for FXR (cell-based reporter assay, composite EC50), second column entry, 293T cells expressing FXRα2, RXRα, ASBT, repeated thrice for L-TyrCDCA only
T1 sequence (Q96RI1 1-472 isoform Q96RI1-2): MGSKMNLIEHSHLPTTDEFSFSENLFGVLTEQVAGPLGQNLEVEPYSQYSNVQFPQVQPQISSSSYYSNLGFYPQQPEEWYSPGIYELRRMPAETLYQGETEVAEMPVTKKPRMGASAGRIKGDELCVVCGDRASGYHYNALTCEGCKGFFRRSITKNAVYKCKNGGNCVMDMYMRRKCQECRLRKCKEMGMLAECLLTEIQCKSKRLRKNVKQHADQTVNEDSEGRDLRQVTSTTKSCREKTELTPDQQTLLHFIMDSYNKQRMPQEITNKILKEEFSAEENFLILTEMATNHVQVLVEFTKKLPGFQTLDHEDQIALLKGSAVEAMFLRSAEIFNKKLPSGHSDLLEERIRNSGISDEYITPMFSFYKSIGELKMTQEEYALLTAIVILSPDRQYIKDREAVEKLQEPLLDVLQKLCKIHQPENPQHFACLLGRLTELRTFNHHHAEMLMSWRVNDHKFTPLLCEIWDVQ
T1 sequence (P19793 1-462 partner): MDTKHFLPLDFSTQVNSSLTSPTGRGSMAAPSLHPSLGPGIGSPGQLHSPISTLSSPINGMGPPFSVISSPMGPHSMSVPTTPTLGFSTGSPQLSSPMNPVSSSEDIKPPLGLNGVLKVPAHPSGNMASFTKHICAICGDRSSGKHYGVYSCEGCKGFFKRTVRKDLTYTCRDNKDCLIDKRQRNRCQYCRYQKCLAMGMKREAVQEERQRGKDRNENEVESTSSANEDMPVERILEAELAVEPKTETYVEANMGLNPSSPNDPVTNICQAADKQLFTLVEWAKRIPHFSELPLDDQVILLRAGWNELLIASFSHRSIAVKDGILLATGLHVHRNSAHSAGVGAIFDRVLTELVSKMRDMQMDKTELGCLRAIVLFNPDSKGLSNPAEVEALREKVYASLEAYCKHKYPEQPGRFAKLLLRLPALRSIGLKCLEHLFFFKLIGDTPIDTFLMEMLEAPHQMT
Procedure, shortened: (§1)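 293T cells (70–80% confluent) were co-transfected by lipofection with FXRα2 or FXRα4 (10 ng), RXRα (2 ng), an Shp-element firefly reporter (5 ng), Renilla pRL-TK (2 ng), ASBT or NTCP (0 or 1 ng) and GFP filler to 100 ng. After 24 h, cells received 0.1% DMSO, a 10 µM positive control, or test compounds in serum-free medium for 24 h. Firefly:Renilla ratios were set relative to DMSO; quadruplicates, 3 independent runs.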

C. difficile [1] = conditions: cited from earlier work
human TGR5 [2] = target: T2, human TGR5 (Homo sapiens, UniProt Q8TDU6); experiment: cell-based
T2 sequence (Q8TDU6 1-330): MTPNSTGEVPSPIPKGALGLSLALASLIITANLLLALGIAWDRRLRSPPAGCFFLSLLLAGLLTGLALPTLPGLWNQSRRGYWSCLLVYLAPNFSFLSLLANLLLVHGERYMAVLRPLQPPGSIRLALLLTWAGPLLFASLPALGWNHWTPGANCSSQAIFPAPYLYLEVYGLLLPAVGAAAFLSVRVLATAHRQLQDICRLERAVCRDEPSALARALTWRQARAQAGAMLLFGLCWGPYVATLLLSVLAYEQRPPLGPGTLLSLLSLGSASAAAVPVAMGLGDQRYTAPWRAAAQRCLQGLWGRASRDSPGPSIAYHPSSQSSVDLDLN

RAW264.7 cells = experiment: LPS-induced cytokine release; type: cell-based, murine; conditions: then 3 ng/mL LPS 23 h; for effect on LPS-enhanced medium levels of TNFα and IL-6: 100 µM pretreatment 1 h
Procedure, shortened: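 RAW264.7 cells at 70–80% confluency were pretreated 1 h in serum-free medium with 0.1% DMSO, a 50 µM positive control, or test compounds. LPS (E. coli O128:B12, 3 ng/mL) was then added for 23 h. Cleared supernatants (300 g, 10 min) were assayed for IL-6 and TNFα by ELISA, normalized to cellular protein. Quadruplicates; three repeats.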

human TGR5 [3] = target: T2, human TGR5; type: cell-based; conditions: 10 µM positive control, 293T cells -/+ TGR5 overexpression
microbial composition = conditions: initial tests; cited from earlier work
[4] = mice, considerable dose; cited from earlier work
human FXRα4 = target: T3, human FXRα4 (Homo sapiens, UniProt Q96RI1); experiment: FXR luciferase reporter assay in 293T cells transfected with FXRα4; type: cell-based; conditions: 10 µM, cells overexpressing FXRα4, independent of bile salt importer
T3 sequence (Q96RI1 1-482 isoform Q96RI1-4): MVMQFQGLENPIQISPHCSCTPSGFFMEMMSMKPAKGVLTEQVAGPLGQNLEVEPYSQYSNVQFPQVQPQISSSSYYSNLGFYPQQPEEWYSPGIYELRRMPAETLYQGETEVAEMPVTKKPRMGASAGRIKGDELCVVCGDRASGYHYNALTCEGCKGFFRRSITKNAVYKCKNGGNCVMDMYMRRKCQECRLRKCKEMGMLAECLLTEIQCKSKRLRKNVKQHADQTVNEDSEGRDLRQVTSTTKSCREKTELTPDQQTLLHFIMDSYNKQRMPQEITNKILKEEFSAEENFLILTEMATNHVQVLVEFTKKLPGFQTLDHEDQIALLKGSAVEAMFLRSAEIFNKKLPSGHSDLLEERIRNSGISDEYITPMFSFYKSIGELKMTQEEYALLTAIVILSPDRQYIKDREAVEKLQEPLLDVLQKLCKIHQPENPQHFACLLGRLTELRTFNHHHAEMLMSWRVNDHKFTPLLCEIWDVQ
T3 sequence (P19793 1-462 partner): T1 sequence (P19793 1-462 partner)
Procedure, shortened: as §1

C. difficile [5] = conditions: cited from earlier work; remark: listed apart in the source

In the case of `C[C@H](CCC(=O)N[C@@H](Cc1ccc(O)cc1)C(=O)O)[C@H]1CC[C@H]2[C@@H]3[C@H](O)C[C@@H]4C[C@H](O)CC[C@]4(C)[C@H]3CC[C@]12C` [L-TyrCDCA, L-Tyrosochenodeoxycholic acid], the EC50 (human FXRα2) is reported as 7.8 µM.
For `C[C@H](CCC(=O)N[C@@H](Cc1ccccc1)C(=O)O)[C@H]1CC[C@H]2[C@@H]3[C@@H](O)[C@@H](O)[C@@H]4C[C@H](O)CC[C@]4(C)[C@H]3CC[C@]12C` [Pheβ muricholic acid], the “spore germination of C. difficile” value (C. difficile [1]) is listed as “inhibit”.
With `C[C@H](CCC(=O)N[C@H](Cc1ccc(O)cc1)C(=O)O)[C@H]1CC[C@H]2[C@@H]3[C@H](O)C[C@@H]4C[C@H](O)CC[C@]4(C)[C@H]3CC[C@]12C` [D-TyrCDCA, D-Tyrosochenodeoxycholic acid] the EC50 (human FXRα2) was 6.8 µM.
Compound `CC(CCC(=O)NCC(=O)O)C1CCC2C3C(O)CC4CC(O)CCC4(C)C3CCC12C` (centres unmarked) [GCDCA, glycochenodeoxycholic acid] has an EC50 (human TGR5 [2]) of 29.4 ± 0.9 µM.
In the case of `C[C@H](CCC(=O)N[C@@H](Cc1ccccc1)C(=O)O)[C@H]1CC[C@H]2[C@@H]3[C@H](O)C[C@@H]4C[C@H](O)CC[C@]4(C)[C@H]3CC[C@]12C` [PheCDCA, phenylalanochenodeoxycholic acid], the “effect on LPS-enhanced medium levels of TNFα and IL-6” value (RAW264.7 cells) is reported as “counteracted”.
For `C=C[C@@]1(C)CC(=O)[C@]2(O)[C@@]3(C)[C@@H](O)CCC(C)(C)[C@@H]3[C@H](O)[C@H](OC(C)=O)[C@@]2(C)O1` [forskolin, Forskolin A], the “activation of cAMP-driven reporter” value (human TGR5 [3]) was “activated the reporter independent of TGR5 overexpression”.
`C[C@H](CCC(=O)NCC(=O)O)[C@H]1CC[C@H]2[C@@H]3[C@H](O)C[C@@H]4C[C@H](O)CC[C@]4(C)[C@H]3C[C@H](O)[C@]12C` [GCA, glycocholic acid] showed an EC50 (human TGR5 [2]) of 342 ± 26.7 µM.
For `CC(C)C[C@H](NC(=O)CC[C@@H](C)[C@H]1CC[C@H]2[C@@H]3[C@H](O)C[C@@H]4C[C@H](O)CC[C@]4(C)[C@H]3C[C@H](O)[C@]12C)C(=O)O` [LeuCA, leucocholic acid], the “effect on microbial composition in vitro” value (microbial composition) is given as “did not affect” and the “detection in portal blood or bile after repeated oral gavage” value [4] is given as “failure to detect; also recorded: did not lead to detection”.
With `CC[C@H]1[C@@H](O)[C@@H]2[C@H](CC[C@]3(C)[C@@H]([C@H](C)CCC(=O)O)CC[C@@H]23)[C@@]2(C)CC[C@@H](O)C[C@@H]12` [OCA, obeticholic acid, reference compound] the FXR reporter activation (human FXRα4) was “strongly activated”, the “FXR reporter activation in mock-transfected cells (-OSTαβ)” value (human FXRα2; 10 µM, FXRα2/RXRα, no transporter) was “able to activate FXR” and the FXR reporter activation (human FXRα2; 10 µM, cells overexpressing FXRα2, independent of bile salt importer) was “strongly activated”.
For `C[C@H](CCC(=O)N[C@@H](Cc1ccc(O)cc1)C(=O)O)[C@H]1CC[C@H]2[C@@H]3[C@H](O)C[C@@H]4C[C@H](O)CC[C@]4(C)[C@H]3C[C@H](O)[C@]12C` [L-TyrCA, L-Tyrosocholic acid], the EC50 (human FXRα2) was 46.3 µM and the “affinity for FXRα2 relative to D/L-TyrCDCA (fold lower)” value (human FXRα2; reporter cells expressing uptake transporter) was 6 fold.
For `C[C@H](CCC(=O)NCCS(=O)(=O)O)[C@H]1CC[C@H]2[C@@H]3CC[C@@H]4C[C@H](O)CC[C@]4(C)[C@H]3CC[C@]12C` [TLCA, taurolithocholic acid, reference compound], the “change of LPS-induced IL-6 level” value (RAW264.7 cells; 50 µM pretreatment 1 h) was -4.6 fold and the “change of LPS-induced TNFα level” value (RAW264.7 cells; 50 µM pretreatment 1 h) was -3.6 fold.
For `C[C@H](CCC(=O)N[C@H](Cc1ccc(O)cc1)C(=O)O)[C@H]1CC[C@H]2[C@@H]3[C@H](O)C[C@@H]4C[C@H](O)CC[C@]4(C)[C@H]3C[C@H](O)[C@]12C` [D-TyrCA, D-Tyrosocholic acid], the EC50 (human FXRα2) was 9.9 µM.
For `C[C@H](CCC(=O)N[C@@H](Cc1ccc(O)cc1)C(=O)O)[C@H]1CC[C@H]2[C@@H]3[C@H](O)C[C@@H]4C[C@H](O)CC[C@]4(C)[C@H]3C[C@H](O)[C@]12C` [TyrCA, tyrosocholic acid], the “growth of C. difficile” value (C. difficile [5]) is listed as “not inhibited”, the “effect on microbial composition in vitro” value (microbial composition) is listed as “did not affect” and the “detection in portal blood or bile after repeated oral gavage” value [4] is listed as “failure to detect; also recorded: did not lead to detection”. For the same compound, the “spore germination of C. difficile” value (C. difficile [1]) was “inhibit”.
Work on `C[C@H](CCC(=O)NCCS(=O)(=O)O)[C@H]1CC[C@H]2[C@@H]3[C@H](O)C[C@@H]4C[C@H](O)CC[C@]4(C)[C@H]3C[C@H](O)[C@]12C` [TCA, Taurocholic acid] yielded an EC50 (human TGR5 [2]) of 277 ± 16.6 µM.
For `C[C@H](CCC(=O)N[C@@H](Cc1ccccc1)C(=O)O)[C@H]1CC[C@H]2[C@@H]3[C@H](O)C[C@@H]4C[C@H](O)CC[C@]4(C)[C@H]3C[C@H](O)[C@]12C` [PheCA, phenylalanocholic acid], the “growth of C. difficile” value (C. difficile [5]) is given as “not inhibited”, the “effect on LPS-enhanced medium levels of TNFα and IL-6” value (RAW264.7 cells) is given as “counteracted” and the “effect on microbial composition in vitro” value (microbial composition) is given as “did not affect”. For the same compound, the “spore germination of C. difficile” value (C. difficile [1]) was “inhibit”.
